In ChEMBL document CHEMBL1153198, “Design, synthesis and prostate cancer cell-based studies of analogs of the Rho/MKL1 transcriptional pathway inhibitor, CCG-1423” (Bioorg Med Chem Lett, 2010):

What was measured:
PC-3 [1] = assay: Cytotoxicity against human PC3 cells assessed as inhibition of mitochondrial metabolism at 10 uM by WST-1 assay; format: functional
PC-3 [2] = assay: Cytotoxicity against human PC3 cells assessed as inhibition of mitochondrial metabolism at 100 uM by WST-1 assay; format: functional
[3] = target: Transforming protein RhoA/Rho-related GTP-binding protein RhoC (Homo sapiens, UniProt P61586+P08134); assay: Inhibition of RhoA/C-mediated transcriptional response in human PC3 cells by serum response factor-luciferase reporter gene assay; format: cell-based; conditions: pc-3
PC-3 [4] = assay: Antiinvasive activity in human PC3 cells at 10 uM by Matrigel cell invasion assay; format: functional
How it was run: (§1)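 PC-3 cells (2 × 10^5) were seeded in low-serum DMEM (0.5% FBS) in the upper chamber of 24-well Matrigel inserts, with compound or DMSO. The lower well held the same 0.5% FBS medium, and cells were incubated 24 h at 37 °C in 5% CO2. Inserts were methanol-fixed, stained with 0.5% crystal violet, and non-invaded cells were wiped off. Stain was extracted in 20% acetic acid and read at 595 nm.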

PC-3 [5] = assay: Antiinvasive activity in human PC3 cells at 100 uM by Matrigel cell invasion assay; format: functional; how it was run: as §1

Row | Compound | IC50 [3] [µM] | other results
1 | O=C(CONC(=O)c1cccc(C(F)(F)F)c1)Nc1ccc(Cl)cc1 | 27 | inhibition at 10 µM (PC-3 [1]): 0%; inhibition at 100 µM (PC-3 [2]): 58%
2 | O=C(Nc1cc(C(F)(F)F)cc(C(F)(F)F)c1)C1CCN(C(=O)c2ccc(Cl)cc2)CC1 | 10 | inhibition at 10 µM (PC-3 [1]): 10%; inhibition at 100 µM (PC-3 [2]): 88%
3 | O=C(CC1CC(c2cc(C(F)(F)F)cc(C(F)(F)F)c2)=NO1)Nc1ccc(Cl)cc1 (centres undefined) | 4.2 | inhibition at 100 µM (PC-3 [2]): 38%
4 | O=C(NCCc1cn(-c2ccc(Cl)cc2)nn1)c1cc(C(F)(F)F)cc(C(F)(F)F)c1 | > 100 | 
5 | O=C(CONC(=O)c1ccc(C(F)(F)F)cc1)Nc1ccc(Cl)cc1 | 29 | inhibition at 10 µM (PC-3 [1]): 0%; inhibition at 100 µM (PC-3 [2]): 56%
6 | O=C(CCNC(=O)c1cc(C(F)(F)F)cc(C(F)(F)F)c1)NCc1ccc(Cl)cc1 | > 100 | 
7 | O=C(NCCCNc1ccc(Cl)cc1)c1cc(C(F)(F)F)cc(C(F)(F)F)c1 | 5.1 | 
8 | O=C(CCCCNC(=O)c1cc(C(F)(F)F)cc(C(F)(F)F)c1)Nc1ccc(Cl)cc1 | > 100 | 
9 | O=C(Nc1ccc(Cl)cc1)C1CCN(C(=O)c2cc(C(F)(F)F)cc(C(F)(F)F)c2)CC1 | 16 | 
10 | O=C(CONC(=O)c1cc(C(F)(F)F)cc(C(F)(F)F)c1)Nc1cccc(Cl)c1 | 5.9 | 
11 | O=C(CONC(=O)c1cc(C(F)(F)F)cc(C(F)(F)F)c1)Nc1ccccc1 | 36 | inhibition at 10 µM (PC-3 [1]): 0%; inhibition at 100 µM (PC-3 [2]): 37%
12 | O=C(CONC(=O)c1ccccc1)Nc1ccc(Cl)cc1 | > 100 | 
13 | O=C(CONC(=O)c1ccc(Cl)cc1)Nc1cc(C(F)(F)F)cc(C(F)(F)F)c1 | 8.6 | 
14 | O=C(CC1CCCCN1C(=O)c1cc(C(F)(F)F)cc(C(F)(F)F)c1)Nc1ccc(Cl)cc1 (centres undefined) | 9.5 | inhibition at 100 µM (PC-3 [2]): 14%
15 | O=C(Nc1ccccc1C(=O)Nc1ccc(Cl)cc1)c1cc(C(F)(F)F)cc(C(F)(F)F)c1 | > 100 | 
16 | CN(C(=O)CCNC(=O)c1cc(C(F)(F)F)cc(C(F)(F)F)c1)c1ccc(Cl)cc1 | > 100 | 
17 | O=C(CCNCc1cc(C(F)(F)F)cc(C(F)(F)F)c1)Nc1ccc(Cl)cc1 | 8.1 | inhibition (INH) (PC-3 [4]): 47%

Row | Compound | IC50 [3] [µM] | other results
18 | FC(F)(F)c1cc(CNCCCNc2ccc(Cl)cc2)cc(C(F)(F)F)c1 | 9.1 | inhibition at 100 µM (PC-3 [5]): 86%
19 | O=C(Nc1ccc(Cl)cc1)C1CCCN1C(=O)c1cc(C(F)(F)F)cc(C(F)(F)F)c1 (centres undefined) | 69 | inhibition at 100 µM (PC-3 [5]): 78%
20 | O=C(Nc1ccc(Cl)cc1)c1cccc(NC(=O)c2cc(C(F)(F)F)cc(C(F)(F)F)c2)c1 | 1.7 | 
21 | O=C(N[C@@H]1CCC[C@@H]1C(=O)Nc1ccc(Cl)cc1)c1cc(C(F)(F)F)cc(C(F)(F)F)c1 | > 100 | 
22 | O=C(NCCCOc1ccc(Cl)cc1)c1cc(C(F)(F)F)cc(C(F)(F)F)c1 | 8.9 | inhibition at 100 µM (PC-3 [5]): 26%
23 | O=C(CONC(=O)c1cc(C(F)(F)F)cc(C(F)(F)F)c1)Nc1ccc(Cl)cc1 | 4.7 | 
24 | O=C(CNC(=O)c1cc(C(F)(F)F)cc(C(F)(F)F)c1)Nc1ccc(Cl)cc1 | 33 | 
25 | O=C(CCCNC(=O)c1cc(C(F)(F)F)cc(C(F)(F)F)c1)Nc1ccc(Cl)cc1 | 21 | 
26 | O=C(c1cc(C(F)(F)F)cc(C(F)(F)F)c1)N1CCC(=O)N(c2ccc(Cl)cc2)CC1 | > 100 | 
27 | O=C(Nc1ccc(Cl)cc1)c1ccc(NC(=O)c2cc(C(F)(F)F)cc(C(F)(F)F)c2)cc1 | > 100 | inhibition at 100 µM (PC-3 [5]): 0%
28 | O=C(NCCC(=O)N1CCc2cc(Cl)ccc21)c1cc(C(F)(F)F)cc(C(F)(F)F)c1 | 13 | inhibition (INH) (PC-3 [4]): 0%; inhibition at 100 µM (PC-3 [5]): 0%
29 | O=C(Nc1ccc(Cl)cc1)C1CCN(C(=O)c2cc(C(F)(F)F)cc(C(F)(F)F)c2)C1 (centres undefined) | 16.3 | inhibition at 100 µM (PC-3 [2]): 67%
30 | O=C(CCc1cn(-c2cc(C(F)(F)F)cc(C(F)(F)F)c2)nn1)Nc1ccc(Cl)cc1 | > 100 | 
31 | O=C(c1cc(C(F)(F)F)cc(C(F)(F)F)c1)N1CCC(Nc2ccc(Cl)cc2)CC1 | 10.8 | inhibition at 10 µM (PC-3 [1]): 19%; inhibition at 100 µM (PC-3 [2]): 0%
32 | O=C(NCc1csc(-c2ccc(Cl)cc2)n1)c1cc(C(F)(F)F)cc(C(F)(F)F)c1 | 4.1 | 
33 | O=C(CCNC(=O)c1cc(C(F)(F)F)cc(C(F)(F)F)c1)Nc1ccc(Cl)cc1 | 38 | inhibition at 100 µM (PC-3 [2]): 10%
